Shown is part of a subset that was picked to be rich in hits.
H69AR growth 86K: growth inhibitors of human H69AR lung tumor cells | 6% of 85,000 active | H69AR lung tumor viability, ATP luminescence, 72 h; active compounds read low | viability, % at 10 µM;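 active means viability at or below 40%; inactive means viability above 40%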;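 further: multidrug resistant small cell line overexpressing MRP-1 efflux transporter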
Fibroblast inh: blocks proliferation of human lung fibroblasts; LL 47 human lung fibroblast viability, ATP luminescence; active compounds read low; viability, % at 10 µM; 1.1% of 85,000 active; AID 719;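 active means viability at or below 50% in the single dose screen; inactive means viability above 50%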;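 further: compound exposure lasted 72 h before the ATP readout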
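Test system: LL 47 human lung fibroblasts / Quantity: 1,150 cells in each well / Medium: IMEM growth medium with 15% fetal bovine serum / Incubation: 72 h compound exposure at 37 °C after overnight plating / Detection: CellTiter-Glo luminescence measuring cellular ATP / Read-out: % viability versus median cells-only luminescence / Benchmarks: cell-only wells, no compound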
HCT116 bCat-KO: beta-catenin-lacking colon tumor cell growth suppression. 1.5% of 140,000 active. AID 818. viability, % at 10 µM. HCT116 beta-catenin knockout viability, CellTiter-Glo, 60 h; active compounds read low;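 active means viability at or under a set limit, the compound median less 4 SD, cut at about 6% in these data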
PTEN del growth: growth suppressors of cells with PTEN tumor suppressor deletion. 1.2% of 140,000 active. HCT116 PTEN-null viability, CellTiter-Glo, 60 h; active compounds read low. viability, % at 10 µM;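 active means viability at or below a set limit, 4 SD under the median of all tested compounds, cut at about 3.7% in these data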;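 further: PTEN knockout HCT116 line with beta catenin targeted HCT116 as companion control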
HUVEC prolif 384: blocks proliferation of human endothelial cells; 1.1% of 86,000 active; HUVEC proliferation, CellTiter-Glo luminescence, 72 h; active compounds read low; viability, % at 10 µM (by protocol);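 active means viability at or below 30%; inactive means viability above 30%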
Hits are given with their value; i = inactive; nt = not tested or not shown.

SMILES	H69AR growth 86K	Fibroblast inh	HCT116 bCat-KO	PTEN del growth	HUVEC prolif 384
Cc1ccc2c(c1)cc(CN(Cc1ccccc1)C(=O)N(C)C)c1nnnn12	i	i	nt	nt	i
Cc1c(C(=O)NCc2ccccc2)oc2ccc(S(=O)(=O)N3CCC4(CC3)OCCO4)cc12	i	i	i	i	i
CCOC(=O)c1[nH]c(C)c(/C(O)=C2\C(=O)C(=O)N(CCN(C)C)C2c2ccc(C)o2)c1C (centres undefined)	19.4	i	i	i	i
FC(F)(F)c1cc(-c2ccco2)nc(-n2cnc3ccccc32)n1	25	i	i	i	i
CCCCn1c(SC(C)C(=O)c2ccc(OC)cc2)nc2cc(S(N)(=O)=O)ccc21 (centres undefined)	33	i	i	i	i
CC(C)n1nc(C(=O)Nc2nnc(SCc3c(Cl)cccc3Cl)s2)c2ccccc2c1=O	i	i	i	i	i
O=C(NCc1ccco1)c1nc2c(nnn2Cc2ccccc2Cl)c(=O)[nH]1	24.9	30.8	i	i	14.2
Nc1ccc2nc(-c3ccc(N)c(Cl)c3)[nH]c2c1	i	i	i	i	i
CCCn1c(NC(=S)Nc2ccccc2)nc2ccccc21	nt	nt	i	i	nt
Cc1nc2ccc(S(=O)(=O)NC(C(=O)Nc3nccs3)C(C)C)cc2s1 (centres undefined)	i	i	i	i	i
CCOC(=O)c1cc(NC(=O)Nc2nccs2)c(C)nc1C	nt	nt	i	i	nt
COc1cc2c(-c3ccc(O)cc3)nc3c(c(C)nn3-c3ccccc3)c2cc1OC	nt	nt	1.0	1.2	nt
C=C(C)C(=O)OC1(C(F)(F)F)Oc2cc(C)ccc2NC1=O (centres undefined)	1.5	17	i	i	15
C=CCNC(=O)C1=NOC(CNC(=O)c2c(-c3ccccc3Cl)noc2C)C1 (centres undefined)	nt	nt	i	i	nt
COc1ccccc1N1CCN(c2cc(=O)n(Cc3ccc(F)cc3)c(=O)[nH]2)CC1	29.7	i	i	i	i
COc1ccc(S(=O)(=O)N(C(C)=O)c2ccc(OC(C)=O)c3ccccc23)cc1[N+](=O)[O-]	nt	nt	2.0	2.8	nt
COc1cc(/C=C/C(=O)OCC(=O)NCc2cccs2)ccc1OCC#N	nt	nt	i	i	nt
CCOc1ccc(C2Nc3cccc4cccc(c34)N2)cc1OC	i	i	i	i	i
Cc1ccccc1-c1cc(C(=O)Nc2sc(C)c(C)c2C(N)=O)c2ccccc2n1	nt	nt	i	i	nt
NC(=O)c1c(NC(=O)c2ccccc2)sc2c1CCc1ccccc1-2	25.6	i	i	i	i
Nc1ccc2nc(-c3ccccc3)[nH]c2c1	33	i	i	i	i
O=C(N/N=C/C=C/c1ccccc1)c1cccc(Br)c1	37.5	i	i	i	i
Cc1[nH]nc2c1C(c1cc(Br)cs1)C(C#N)=C(N)O2 (centres undefined)	nt	nt	2.0	2.1	nt
Cc1ccc2cc(C#N)c(SCc3nnc(-c4ccccc4[N+](=O)[O-])o3)nc2c1	nt	nt	1.4	1.2	nt
S=C(Nc1ccccc1Cl)N1CCOCC1	nt	nt	i	i	nt
SMILES	H69AR growth 86K	Fibroblast inh	HCT116 bCat-KO	PTEN del growth	HUVEC prolif 384
O=C(c1ccc(F)cc1F)N1CCN(c2ncccn2)CC1	i	i	i	i	i
COc1ccc(-c2cc(C(=O)N3CCN(c4ncccn4)CC3)c3ccccc3n2)c(OC)c1	nt	nt	i	i	nt
CCC(C)(C(=O)NC1CCCCC1)N(Cc1ccco1)C(=O)Cc1cccs1 (centres undefined)	i	i	i	i	i
Cn1cnc2cc(NS(=O)(=O)c3ccc(Br)cc3)ccc21	39.1	i	i	i	i
COC(=O)c1sc(NC(C)=O)c(C(=O)OC)c1C	i	i	i	i	i
CSc1nc2ccc(NS(=O)(=O)c3cccc(Cl)c3Cl)cc2s1	nt	nt	i	i	nt
CCN(CC)S(=O)(=O)c1ccc2oc(C(=O)NCc3ccc(F)cc3)c(C)c2c1	33.2	i	i	i	i
COc1cccc(C2CC(=O)Nc3cc4c(cc32)OCCO4)c1OC(C)C (centres undefined)	27	i	i	i	i
COC(=O)CC(N)c1ccc(OC)c2ccccc12 (centres undefined)	i	i	i	i	i
Cc1ccc(C(=O)COC(=O)CNS(=O)(=O)c2ccccc2)cc1[N+](=O)[O-]	nt	nt	i	i	nt
O=C(CSc1ccc(Cl)cc1)Nc1cccc(-c2nc3ccccc3[nH]2)c1	nt	nt	i	i	nt
CCCCCn1c(SCC#N)nc2cc(C(=O)NC3CCCCC3)ccc2c1=O	i	47.7	nt	nt	i
CCOC(=O)c1ccc(NC(=O)CSc2nc(NC(=O)c3ccccc3)c3c(C)c(C)oc3n2)cc1	21.8	i	i	i	i
CCOC(=O)N1CCC(NC(=O)c2ccc3c(c2)N(Cc2ccccc2)CCS3)CC1	i	i	i	i	i
COc1ccccc1C(=O)N/N=C/c1cnc2ccccc2n1	nt	nt	i	i	nt
O=C(Cc1cccc2ccccc12)NC(NC(=S)Nc1ccccc1Cl)C(Cl)(Cl)Cl (centres undefined)	nt	nt	i	i	nt
CC(=O)NCC(=O)N(C)C(C(=O)Nc1ccc(C(C)C)cc1)c1ccccc1 (centres undefined)	i	i	i	i	i
Cc1ccc(/C=N/Nc2ccnc3cc(Cl)ccc23)c(C)c1	nt	nt	1.3	1.6	nt
O=C(Nc1cccnc1Cl)c1ccc(Cl)c([N+](=O)[O-])c1	nt	nt	i	i	nt
COc1ccc(-c2csc(NC(=O)c3ccc(S(=O)(=O)N4CCc5ccccc5C4)cc3)n2)cc1	nt	nt	i	i	nt
Cc1nn(Cc2ccccc2Cl)c(C)c1NC(=O)CSc1n[nH]c(C)c1[N+](=O)[O-]	nt	nt	i	i	nt
COc1ccc(C(=O)Nc2nc3c(s2)Cc2cc(OC)ccc2-3)cc1	i	i	i	i	i
COc1ccc(CNC(=O)CCSc2nc(-c3ccc4c(c3)OCO4)cc(C(F)(F)F)n2)cc1	33	i	i	i	i
COc1cccc(C2=CC(c3ccccc3)n3nnnc3N2)c1 (centres undefined)	nt	nt	i	i	nt
O=C(Nc1ccc([N+](=O)[O-])cc1)c1nc[nH]c1C(=O)NC1CCCCC1	nt	nt	2.8	1.2	nt
SMILES	H69AR growth 86K	Fibroblast inh	HCT116 bCat-KO	PTEN del growth	HUVEC prolif 384
O=C(CNC(=O)c1ccc(Br)o1)Nc1cccc(-c2cnc3ccccc3n2)c1	25	i	i	i	i
COCC(O)CNc1ccccc1 (centres undefined)	nt	nt	i	i	nt
O=C(NC(=S)Nc1ccc2oc(-c3cccnc3)nc2c1)c1cccc(Cl)c1	nt	nt	i	i	nt
Oc1cccc2ccc(Nc3ccccn3)nc12	0.6	i	1.8	1.7	2.6
CCCc1cc(-c2[nH]ncc2-c2ccc3c(c2)OCCCO3)c(O)cc1OC	17.6	i	i	i	5.5
COc1ccc(/C=N/Nc2nnc(-c3ccccc3)c(=O)[nH]2)cc1	nt	nt	4.5	2.9	nt
N#Cc1ccc(OCC(=O)OCC(=O)Nc2cc(C(F)(F)F)ccc2N2CCOCC2)cc1	nt	nt	i	i	nt
CCC(C)C(=O)NCCc1ccc(S(N)(=O)=O)cc1 (centres undefined)	nt	nt	i	i	nt
COc1ccc(N2C(=O)/C(=C/c3ccc([N+](=O)[O-])cc3)C=C2c2ccccc2)cc1	20.6	i	i	i	i
COc1ccc(OC)c(-c2cc(C(=O)N3CCN(c4ncccn4)CC3)c3ccccc3n2)c1	30	i	i	i	i
CCOc1ccc(C2/C(=C(\O)c3c(C)[nH]c(C(=O)OC)c3C)C(=O)C(=O)N2CCN(C)C)cc1 (centres undefined)	i	i	0.7	0.7	i

Bioassay records: PubChem BioAssay, SRMLSC
